# Assay results: ChEMBL document CHEMBL3351851, “Discovery and optimization of novel small-molecule HIV-1 entry inhibitors using field-based virtual screening and bioisosteric replacement” (Bioorg Med Chem Lett, 2014); call rule not given here
# Tests used:
# [1] = system: Human immunodeficiency virus 1; assay: Antiviral activity against Human immunodeficiency virus type 1 (isolate YU2) pseudotyped virus expressed in human U87 cells after 48 hrs by cell-based luciferase reporter gene assay; format: functional, U-87MG ATCC; conditions: Human immunodeficiency virus 1, isolate YU2, U-87 MG
# Summary of the method: (§1)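 Envelope-pseudotyped, single-round luciferase-reporter virus was made in 293T cells co-transfected with pNL4-3-LucR+E- and the matching Env vector. U87-CD4/CCR5 or U87-CD4/CXCR4 cells were seeded at 1.2x10⁴ per well and infected next day with 20 ng p24 per well plus compound (6–9 dilutions, 1:10 or 1:5, triplicate) or DMSO. Luciferase was read at 48 h; % infection is relative to DMSO wells.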
# [2] = system: Human immunodeficiency virus 1; assay: Antiviral activity against HIV1 pseudotyped virus expressed in human U87 cells co-expressing AMLV envelope after 48 hrs by cell-based luciferase reporter gene assay; format: functional, organism-based; conditions: u-87mg atcc
# Summary of the method: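 Single-round infection of U87-CD4/CCR5 or U87-CD4/CXCR4 cells (seeded at 1.2x10⁴/well, infected next day) with 20 ng p24 per well of luciferase-reporter pseudovirus made in 293T cells using pNL4-3-LucR⁺E⁻. Compounds were applied in six to nine serial dilutions (1:10 or 1:5) alongside DMSO, in triplicate. Luciferase was read at 48 h, and percent infection was taken relative to DMSO wells.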
# [3] = system: Human immunodeficiency virus 1; assay: Antiviral activity against Human immunodeficiency virus type 1 (JRCSF ISOLATE) pseudotyped virus expressed in human U87 cells after 48 hrs by luciferase reporter gene assay; format: functional, cell-based, U-87MG ATCC; conditions: Human immunodeficiency virus 1, JRCSF ISOLATE, U-87 MG; summary of the method: as §1
# [4] = system: Human immunodeficiency virus 1; assay: Antiviral activity against HIV1 isolate Hxbc2 pseudotyped virus expressed in human U87 cells after 48 hrs by luciferase reporter gene assay; format: functional, organism-based, U-87MG ATCC; conditions: Human immunodeficiency virus 1, isolate Hxbc2, U-87 MG; summary of the method: as §1
# [5] = system: Human immunodeficiency virus 2; assay: Antiviral activity against HIV2 isolate CDC310319 infected in human PBMC; format: functional, organism-based; conditions: Human immunodeficiency virus 2, isolate CDC310319
# [6] = system: Human immunodeficiency virus 1; assay: Antiviral activity against HIV1 subtype A isolate 92UG037 infected in human PBMC; format: functional, organism-based; conditions: Human immunodeficiency virus 1, isolate 92UG037
# [7] = system: Human immunodeficiency virus 1; assay: Antiviral activity against HIV1 subtype B isolate 91US004 infected in human PBMC; format: functional, organism-based; conditions: Human immunodeficiency virus 1, isolate 91US004
# [8] = system: Human immunodeficiency virus 1; assay: Antiviral activity against HIV1 subtype B isolate 94US_33931N infected in human PBMC; format: functional, organism-based; conditions: Human immunodeficiency virus 1, isolate 94US_33931N
# [9] = system: Human immunodeficiency virus 1; assay: Antiviral activity against HIV1 subtype C isolate 98US_MSC5016 infected in human PBMC; format: functional, organism-based; conditions: Human immunodeficiency virus 1, isolate 98US_MSC5016
# [10] = system: Human immunodeficiency virus 1; assay: Antiviral activity against HIV1 subtype D isolate 99UG_A07412M1 infected in human PBMC; format: functional, organism-based; conditions: Human immunodeficiency virus 1, isolate 99UG_A07412M1
# [11] = Antiviral index, ratio of TC50 for human PBMC to IC50 for HIV1 subtype A isolate 92UG037
# [12] = Antiviral index, ratio of TC50 for human PBMC to IC50 for HIV1 subtype B isolate 91US004
# [13] = Antiviral index, ratio of TC50 for human PBMC to IC50 for HIV1 subtype B isolate 94US_33931N
# [14] = Antiviral index, ratio of TC50 for human PBMC to IC50 for HIV1 subtype C isolate 98US_MSC5016
# [15] = Antiviral index, ratio of TC50 for human PBMC to IC50 for HIV1 subtype D isolate 99UG_A07412M1
compound,measurement,setting,value
O=C(CSc1ncnc2sccc12)N1CCN(C(=O)c2cccs2)CC1,IC50,[1],33700 nM
same,IC50,[2],Not Active
O=C(c1ccccc1)N1CCN(C(=O)c2ccc3c4c(cccc24)CC3)CC1,IC50,[1],13100 nM
same,IC50,[2],Not Active
O=C(COc1cccc2ccccc12)N1CCN(C(=O)c2ccccc2)CC1,IC50,[1],53500 nM
same,IC50,[2],Not Active
O=C(Cc1cccc2ccccc12)N1CCN(C(=O)c2ccco2)CC1,IC50,[1],79400 nM
same,IC50,[2],Not Active
Cc1cc(C)nc(SCC(=O)N2CCN(C(=O)c3ccccc3)CC2)n1,IC50,[1],153000 nM
same,IC50,[2],Not Active
O=C(c1ccccc1)N1CC2CN(C(=O)c3ccc4c5c(cccc35)CC4)CC2C1 (stereo not given),IC50,[2],Not Active
same,IC50,[3],100000 nM
COc1cnc(Cl)c2[nH]cc(C(=O)C(=O)N3CC4CN(C(=O)c5ccccc5)CC4C3)c12 (stereo not given),IC50,[2],Not Active
same,IC50,[3],980 nM
same,IC50,[4],16800 nM
COc1ncc(OC)c2c(C(=O)C(=O)N3CC4CN(C(=O)c5ccccc5)CC4C3)c[nH]c12 (stereo not given),IC50,[2],Not Active
same,IC50,[3],90 nM
same,IC50,[4],190 nM
COc1cnc(-n2cnc(C)n2)c2[nH]cc(C(=O)C(=O)N3CC4CN(C(=O)c5ccccc5)CC4C3)c12 (stereo not given),IC50,[2],Not Active
same,IC50,[3],0.8 nM
same,IC50,[4],1 nM
COc1cnc(-n2cnc(C)n2)c2[nH]cc(C(=O)C(=O)N3CC4CN(C(=O)C5=CCCCC5)CC4C3)c12 (stereo not given),IC50,[2],Not Active
same,IC50,[5],> 100000 nM
same,IC50,[3],2 nM
same,IC50,[4],0.6 nM
same,IC50,[6],25200 nM
same,IC50,[7],195 nM
same,IC50,[8],0.6 nM
same,IC50,[9],3900 nM
same,IC50,[10],490 nM
same,Ratio,[11],>3.97
same,Ratio,[12],>513
same,Ratio,[13],>166666
same,Ratio,[14],>25.6
same,Ratio,[15],>204
